{"data": "Experimental data gathered from unrelated publications", "observed": "cell growth or viability"}
{"SMILES": "Cc1noc2c1-c1ccccc1C(c1ccc(Cl)cc1)=N[C@H]2CC(N)=O", "cell line": "NB-4", "assay": "ATP luminescence", "setting": "72 h", "IC50": "760 nM"}
{"SMILES": "C=C(F)C(=O)N1CCN(c2nc(OC[C@@H]3CCCN3C)nc3c2CCN(c2cccc4cccc(Cl)c24)C3)C[C@@H]1CC#N", "cell line": "NCI-H1792", "assay": "ATP luminescence", "IC50": "674 nM"}
{"SMILES": "CC1(C)CCC2(CC1)N[C@@H](C(=O)N[C@@H]1CC[C@@H](C(N)=O)OC1)[C@H](c1ccnc(Cl)c1F)[C@]21C(=O)Nc2cc(Cl)ccc21", "cell line": "U2OS", "assay": "resazurin", "setting": "72 h", "IC50": "> 2000 nM"}
{"SMILES": "Cc1nc(Nc2ccc3c(c2)/C(=C/c2ccccc2C)C(=O)N3C)c2ccccc2n1", "cell line": "H22", "assay": "MTT", "IC50": "4780 nM"}
{"SMILES": "Nc1ccc(/C=C/C(=O)N2CCc3c(oc4c(-c5ccc(F)cc5)cc(-c5ccc(C(=O)N6CCC(F)(F)CC6)nn5)cc34)C2)cn1", "cell line": "U2OS", "assay": "CCK-8", "setting": "72 h", "IC50": "640 nM"}
{"SMILES": "O=c1c(C=NNC(=S)Nc2ccccc2)coc2ccccc12", "cell line": "HeLa", "assay": "MTT", "setting": "24 h", "IC50": "> 100000 nM"}
{"SMILES": "CCNCCCn1c2c(c3cc(OC)c(OC)cc3c1=O)C(=O)c1cc3c(nc1-2)OCO3", "cell line": "L-363", "assay": "MTS", "setting": "72 h", "IC50": "96 nM"}
{"SMILES": "COc1cc2ncnc(N(C)c3ccc4c(c3)/C(=C/c3ccccc3)C(=O)N4C)c2cc1OC (mixture of isomers)", "cell line": "H22", "assay": "MTT", "IC50": "4960 nM"}
{"SMILES": "Nc1ccc(/C=C/C(=O)N2CCc3c(oc4c(-c5ccc(F)cc5)cc(-c5ccc(C(=O)N6CCC(F)(F)CC6)cc5F)cc34)C2)cn1", "cell line": "U2OS", "assay": "CCK-8", "setting": "72 h", "IC50": "> 10000 nM"}
{"SMILES": "Cc1nc(Nc2ccc3c(c2)/C(=C/c2ccccc2)C(=O)N3Cc2ccccc2)c2ccccc2n1", "cell line": "H22", "assay": "MTT", "IC50": "1080 nM"}
{"SMILES": "Nc1ccc(/C=C/C(=O)N2CCc3c(oc4c(-c5ccc(F)cc5)cc(-c5ncc(C(=O)N6CCC(F)(F)CC6)cn5)cc34)C2)cn1", "cell line": "U2OS", "assay": "CCK-8", "setting": "72 h", "IC50": "5740 nM"}
{"SMILES": "COc1cc2c3c(n(CCCNCCO)c(=O)c2cc1OC)-c1nc2c(cc1C3=O)OCO2", "cell line": "L-363", "assay": "MTS", "setting": "72 h", "IC50": "154 nM"}
{"SMILES": "Cc1nc(Nc2ccc3c(c2)/C(=C/c2ccccc2)C(=O)N3C)c2ccccc2n1", "cell line": "H22", "assay": "MTT", "IC50": "5340 nM"}
{"SMILES": "N[C@H]1CC[C@H](N[C@@H]2C[C@H]2c2ccccc2)CC1", "cell line": "U2OS", "assay": "resazurin", "IC50": "346000 nM"}
{"SMILES": "Nc1ccc(/C=C/C(=O)N2CCc3c(oc4c(-c5ccc(F)cc5)cc(-c5ccc(C(=O)N6CCOCC6)nn5)cc34)C2)cn1", "cell line": "U2OS", "assay": "CCK-8", "setting": "72 h", "IC50": "730 nM"}
